Experimental data taken from ChEMBL document CHEMBL1142034, “Inhibitors of HCV NS5B polymerase: synthesis and structure-activity relationships of N-1-heteroalkyl-4-hydroxyquinolon-3-yl-benzothiadiazines” (Bioorg Med Chem Lett, 2005).

Assays:
[1] = target: T1, RNA-directed RNA polymerase (Hepacivirus hominis, UniProt O39930); assay: Inhibitory concentration against RNA dependent RNA polymerase Nonstructural protein 5B of genotype 1a Hepatitis C virus
Method in brief: (§1)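 A biochemical assay on NS5B polymerase enzyme gave the IC50 values, run separately for genotype 1a and 1b.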

[2] = target: T1, RNA-directed RNA polymerase; assay: Effective concentration against RNA dependent RNA polymerase Nonstructural protein 5B of genotype 1b Hepatitis C virus
Method in brief: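 Activity measured in an HCV replicon assay, with EC50 values derived from it.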

[3] = target: T1, RNA-directed RNA polymerase; assay: Inhibitory concentration against RNA dependent RNA polymerase Nonstructural protein 5B of genotype 1b Hepatitis C virus; method in brief: as §1

T1 sequence (O39930 whole entry): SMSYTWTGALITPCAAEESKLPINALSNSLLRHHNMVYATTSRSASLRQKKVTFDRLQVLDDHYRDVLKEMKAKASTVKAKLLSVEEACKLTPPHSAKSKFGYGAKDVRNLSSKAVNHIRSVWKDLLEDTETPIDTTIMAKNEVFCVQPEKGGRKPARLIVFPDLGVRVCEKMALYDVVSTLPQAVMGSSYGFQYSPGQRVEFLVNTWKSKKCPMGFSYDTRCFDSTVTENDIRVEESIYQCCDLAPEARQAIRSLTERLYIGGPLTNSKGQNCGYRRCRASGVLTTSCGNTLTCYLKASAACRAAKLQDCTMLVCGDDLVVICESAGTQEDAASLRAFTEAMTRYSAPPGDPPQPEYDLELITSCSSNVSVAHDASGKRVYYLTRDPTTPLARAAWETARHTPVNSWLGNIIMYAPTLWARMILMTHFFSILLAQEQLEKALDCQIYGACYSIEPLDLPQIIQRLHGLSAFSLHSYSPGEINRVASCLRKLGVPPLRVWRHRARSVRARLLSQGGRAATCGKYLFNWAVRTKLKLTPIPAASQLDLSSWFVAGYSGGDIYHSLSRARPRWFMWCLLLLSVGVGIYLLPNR

Compound	IC50 [1]	EC50 [2]	IC50 [3]
CCCC(CCC)Nn1c(=O)c(C2=Nc3ccccc3S(=O)(=O)N2)c(O)c2ccccc21	2240 nM	–	1800 nM
CC(C)COn1c(=O)c(C2=Nc3ccccc3S(=O)(=O)N2)c(O)c2cccnc21	–	–	20500 nM
CCCC(CC)Nn1c(=O)c(C2=Nc3ccccc3S(=O)(=O)N2)c(O)c2ccccc21 (configuration not stated)	1890 nM	–	386 nM
O=c1c(C2=NS(=O)(=O)c3ccccc3N2)c(O)c2ccccc2n1NC1CCOCC1	4630 nM	–	439 nM
Cc1ccccc1CNn1c(=O)c(C2=Nc3ccccc3S(=O)(=O)N2)c(O)c2ccccc21	6120 nM	–	481 nM
Cc1cccc(CNn2c(=O)c(C3=NS(=O)(=O)c4ccccc4N3)c(O)c3ccccc32)c1	8210 nM	–	212 nM
CCCC(Nn1c(=O)c(C2=NS(=O)(=O)c3ccccc3N2)c(O)c2ccccc21)C(C)C (configuration not stated)	6400 nM	–	1130 nM
CCCCCNn1c(=O)c(C2=NS(=O)(=O)c3ccccc3N2)c(O)c2ccccc21	928 nM	–	–
O=c1c(C2=NS(=O)(=O)c3ccccc3N2)c(O)c2cccnc2n1C1CCCCC1	–	–	50000 nM
O=c1c(C2=NS(=O)(=O)c3ccccc3N2)c(O)c2ccccc2n1NCc1ccc(Cl)s1	4780 nM	–	1450 nM
Cc1ccc(CNn2c(=O)c(C3=Nc4ccccc4S(=O)(=O)N3)c(O)c3ccccc32)cc1	> 5000 nM	–	> 5000 nM
O=c1c(C2=NS(=O)(=O)c3ccccc3N2)c(O)c2ccccc2n1NCc1ccco1	3260 nM	–	305 nM
O=c1c(C2=Nc3ccccc3S(=O)(=O)N2)c(O)c2ccccc2n1NCc1ccccc1Br	6720 nM	–	469 nM
CCCCNn1c(=O)c(C2=Nc3ccccc3S(=O)(=O)N2)c(O)c2ccccc21	951 nM	3480 nM	161 nM
Cc1ccsc1CNn1c(=O)c(C2=NS(=O)(=O)c3ccccc3N2)c(O)c2ccccc21	15000 nM	–	1190 nM
O=c1c(C2=NS(=O)(=O)c3ccccc3N2)c(O)c2cccnc2n1CCc1ccccc1	–	–	1490 nM
CC(c1ccccc1)n1c(=O)c(C2=NS(=O)(=O)c3ccccc3N2)c(O)c2cccnc21 (configuration not stated)	–	–	4630 nM
CC(C)Nn1c(=O)c(C2=NS(=O)(=O)c3ccccc3N2)c(O)c2ccccc21	6350 nM	–	640 nM
CC(Nn1c(=O)c(C2=Nc3ccccc3S(=O)(=O)N2)c(O)c2ccccc21)c1ccccc1 (configuration not stated)	16500 nM	–	1490 nM
CCC(CC)n1c(=O)c(C2=NS(=O)(=O)c3ccccc3N2)c(O)c2cccnc21	–	–	13200 nM
O=c1c(C2=Nc3ccccc3S(=O)(=O)N2)c(O)c2ccccc2n1NCc1nccs1	35800 nM	–	674 nM
O=c1c(C2=NS(=O)(=O)c3ccccc3N2)c(O)c2cccnc2n1OCc1ccccc1	–	–	58000 nM
O=c1c(C2=Nc3ccccc3S(=O)(=O)N2)c(O)c2ccccc2n1NCc1cccnc1	> 5000 nM	–	221 nM
O=c1c(C2=Nc3ccccc3S(=O)(=O)N2)c(O)c2ccccc2n1NCC1CCCCC1	2530 nM	–	150 nM
O=c1c(C2=Nc3ccccc3S(=O)(=O)N2)c(O)c2ccccc2n1NCc1ccc(Br)cc1	10400 nM	–	4690 nM

Now from value to compound:

IC50 [1]	EC50 [2]	IC50 [3]	Compound
941 nM	1350 nM	101 nM	CC(C)CNn1c(=O)c(C2=NS(=O)(=O)c3ccccc3N2)c(O)c2ccccc21
411 nM	–	135 nM	CC(C)(C)CCNn1c(=O)c(C2=NS(=O)(=O)c3ccccc3N2)c(O)c2ccccc21
278 nM	103 nM	108 nM	O=c1c(C2=Nc3ccccc3S(=O)(=O)N2)c(O)c2ccccc2n1NCC1CCC1
5090 nM	15700 nM	129 nM	O=c1c(C2=Nc3ccccc3S(=O)(=O)N2)c(O)c2ccccc2n1NCc1ccccc1
1550 nM	–	133 nM	O=c1c(C2=Nc3ccccc3S(=O)(=O)N2)c(O)c2ccccc2n1NCc1ccoc1
–	–	58 nM	CCC(CC)Cn1c(=O)c(C2=NS(=O)(=O)c3ccccc3N2)c(O)c2cccnc21
356 nM	1270 nM	60 nM	O=c1c(C2=Nc3ccccc3S(=O)(=O)N2)c(O)c2ccccc2n1NC1CCCCC1
747 nM	–	150 nM	O=c1c(C2=Nc3ccccc3S(=O)(=O)N2)c(O)c2ccccc2n1NCC1CCCC1
2460 nM	–	120 nM	CCC(CC)Nn1c(=O)c(C2=NS(=O)(=O)c3ccccc3N2)c(O)c2ccccc21
–	–	69 nM	CC(C)CCn1c(=O)c(C2=NS(=O)(=O)c3ccccc3N2)c(O)c2cccnc21
285 nM	1050 nM	145 nM	O=c1c(C2=NS(=O)(=O)c3ccccc3N2)c(O)c2ccccc2n1NCC1CC1
629 nM	–	134 nM	CC(C)CCNn1c(=O)c(C2=Nc3ccccc3S(=O)(=O)N2)c(O)c2ccccc21
–	–	93 nM	O=c1c(C2=NS(=O)(=O)c3ccccc3N2)c(O)c2cccnc2n1CC1CCCCC1
2330 nM	–	125 nM	O=c1c(C2=Nc3ccccc3S(=O)(=O)N2)c(O)c2ccccc2n1NCc1cccs1
–	–	83 nM	O=c1c(C2=NS(=O)(=O)c3ccccc3N2)c(O)c2cccnc2n1Cc1ccccc1
1040 nM	–	75 nM	O=c1c(C2=NS(=O)(=O)c3ccccc3N2)c(O)c2ccccc2n1NCc1cccc(Br)c1
